This passage reports IC50, CC50 and selectivity ratio results from ChEMBL document CHEMBL3352331, “Anti-respiratory syncytial virus prenylated dihydroquinolone derivatives from the gorgonian-derived fungus Aspergillus sp. XS-20090B15” (J Nat Prod, 2014).

Data set [1] has as its system Respiratory syncytial virus. The experiment in a line: Antiviral activity against Respiratory syncytial virus infected in human Hep2 cells assessed as inhibition of virus-induced cytopathic effect after 72 hrs by XTT assay. It counts as functional, organism-based. Particulars: HEp-2, 72 h. The method in brief:
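RSV-induced cytopathic effect inhibition in Hep-2 (human laryngeal carcinoma) cells, run by an established CPE-inhibition procedure. Ribavirin served as the positive control. Values are the mean of three replicate determinations.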

A short description of data set [2]: Cytotoxicity against human Hep2 cells after 48 hrs. It counts as cell-based, HEp-2. Particulars: read-out: TC50.
The nature of data set [3]: Therapeutic index, ratio of TC50 for human Hep2 cells to IC50 for Respiratory syncytial virus. The note with it: read-out: TI. It counts as cell-based, HEp-2.

pIC50: −log10 of the molar value.

`CN[C@H](C(=O)O[C@@H]1CC[C@@](C)(/C=C/c2ccc3c(c2O)[C@@](O)(c2ccccc2)[C@H](OC)C(=O)N3)C[C@@H]1C)C(C)C`: in data set [1], the negative-log IC50 (pIC50) was < 4.30.

For `CN[C@H](C(=O)O[C@@H]1CC[C@@](C)(/C=C/c2ccc3c(c2O)[C@@](O)(c2ccccc2)[C@H](OC)C(=O)N3)C[C@H]1C)C(C)C`, the pIC50 in data set [1] was 7.38. Also, the CC50 at 48 h in data set [2] is 22 µM. The selectivity ratio in data set [3] came to 520.

As for `CO[C@@H]1C(=O)Nc2ccc(/C=C/[C@]3(C)CCC(=O)[C@H](C)C3)c(O)c2[C@@]1(O)c1ccccc1`, the pIC50 in data set [1] is 5.18. Also, the CC50 at 48 h in data set [2] is 27 µM. For the same compound, the selectivity ratio in data set [3] stood at 4.

For the compound `CO[C@@H]1C(=O)Nc2ccc(/C=C/[C@]3(C)CCC(=O)[C@@H](C)C3)c(O)c2[C@@]1(O)c1ccccc1` [AFLAQUINOLONE A], the pIC50 in data set [1] was < 4.30.

In the case of `NC(=O)c1ncn([C@@H]2O[C@H](CO)[C@@H](O)[C@H]2O)n1` [RIBAVIRIN], the pIC50 in data set [1] was 4.70. Besides, the CC50 at 48 h in data set [2] was > 3000 µM. Besides, the selectivity ratio in data set [3] is > 150.

As a reminder, the pIC50 is the negative decadic logarithm of the IC50, by convention in mol/L.
